Screens from PubChem.
NadD block: inhibitors of Staphylococcus aureus NadD; purified NadD enzyme, colorimetric absorbance read-out; inhibition, % at 20 µM; 360,000 tested, 0.78% active; AID 602399; in the data active = inhibition above about 26%
CTSL1 counter: cathepsin L1 inhibition, PFM18AAP counter-screen; 300,000 tested, 0.49% active; recombinant F. hepatica cathepsin L1, Z-Leu-Arg-MCA fluorescence; AID 1906; inhibition, % at 5.96 µM;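 active = inhibition above the mean of all tested compounds plus 3 SD, set per screening campaign, cut at about 17% in these data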
PP5 primary: PP5 (human) phosphatase inhibition; inhibition, % at 6.7 µM; P53041; purified PP5c, OMFP substrate fluorescence; 320,000 tested, 0.18% active;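 active = inhibition above the campaign's mean inhibition across all tested compounds plus 3 SD, cut at about 9.5% in these data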
Target sequence (P53041 whole entry, looked up): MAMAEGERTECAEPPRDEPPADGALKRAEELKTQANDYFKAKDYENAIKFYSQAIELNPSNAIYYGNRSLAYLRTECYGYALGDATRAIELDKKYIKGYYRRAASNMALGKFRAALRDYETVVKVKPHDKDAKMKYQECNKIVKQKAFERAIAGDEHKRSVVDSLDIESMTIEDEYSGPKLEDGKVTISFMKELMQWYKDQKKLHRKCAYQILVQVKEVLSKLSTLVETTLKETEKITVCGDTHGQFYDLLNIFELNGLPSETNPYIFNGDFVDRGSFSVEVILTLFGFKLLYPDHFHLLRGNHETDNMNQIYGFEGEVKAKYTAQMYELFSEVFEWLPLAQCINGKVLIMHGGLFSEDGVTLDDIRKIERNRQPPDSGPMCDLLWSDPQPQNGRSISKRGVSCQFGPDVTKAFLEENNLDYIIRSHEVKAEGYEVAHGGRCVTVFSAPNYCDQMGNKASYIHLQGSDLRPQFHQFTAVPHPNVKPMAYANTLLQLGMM
PP1 inh: PP1-alpha (human) inhibition in PP5 counter-screen. purified PP1alpha, OMFP fluorescence. inhibition, % at 6.7 µM. 320,000 tested, 0.9% active;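 active = inhibition above the mean inhibition of all tested compounds plus 3 SD, computed separately for each screening campaign, cut at about 15% in these data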
Myeloid diff MLP: myeloid differentiation induction | AID 624256 | calls only at 10 µM | ER-HoxA9 myeloid progenitors, lysozyme-GFP differentiation, flow cytometry | 360,000 tested, 1% active;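 active = normalized GFP-positive differentiation at or above the plate's own cutoff, the solvent-only control mean plus 3 SD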;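 also: cells exposed to compound for four days before flow analysis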
HCV core dimer: HCV core protein dimerization inhibition; 300,000 tested, 0.33% active; TR-FRET GST/Flag-core106 dimerization, 1536-well; inhibition, % at 5 µM;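 active = inhibition above the mean of all tested compounds plus 3 SD, set per screening campaign, cut at about 45% in these data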
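Material: Tagged HCV core106 pair (GST and Flag) | Amount: GST-core106 13.5 nM, Flag-core106 17 nM | Medium: KF-containing HEPES buffer, pH 7.45, DTT, CHAPS, BSA | Reagent: Eu donor and XL665 acceptor anti-tag antibodies | Schedule: 4 h at 22.5 °C | Technique: Time-resolved FRET, ex 340 nm, em 617 and 671 nm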
Myeloid diff: promotes myeloid progenitor differentiation; AID 651706; calls only; 2,300 tested, 2% active; ER-HoxA9 myeloid progenitors, GFP/Mac1 double-positive flow; shares compounds with Myeloid diff MLP;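 active = share of green or green-and-red cells above 9 and 9% in run 1 or 4 and 3% in run 2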
GFP autofluor: counter-screen for myeloid differentiation promoters: compound fluorescence. shares compounds with Myeloid diff MLP. ER-HoxA9 myeloid progenitors, no estrogen, GFP autofluorescence flow cytometry; vehicle wells 0%, positive control 100%. fluorescence response, % (test concentration not listed). 2,300 tested, 7.4% active. AID 651707;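 active = over 5% cells positive for green fluorescent reporter, or over 2% positive for both it and APC stain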
Each line names hits and unclear results; the compound was inactive in the other large screens (follow-up assays come after a bar, where shown). Hits are enriched below; roughly 3.1% of the tested compounds scored in any of these assays.

Cc1cc2c(cc1C)N(CC(=O)N1CCCC1)C(=O)CC(c1ccccc1)=N2	none | Myeloid diff inactive | GFP autofluor inactive
CC(=O)/C(=N\Nc1ccccc1)Oc1ccc(Br)cc1	none
NC(=O)C1CCN(C(=O)c2ccco2)CC1	none | Myeloid diff inactive | GFP autofluor inactive
COc1cccc(CNC(=O)CCC2CCCN(C(=O)c3ccc(C)nc3)C2)c1 (stereo not drawn)	Myeloid diff MLP active | Myeloid diff inactive | GFP autofluor inactive
O=[N+]([O-])c1ccc(O)c(CN2CCCCCC2)c1	none | Myeloid diff inactive | GFP autofluor inactive
COc1ccc(C(=O)Nc2nccs2)cc1OC	Myeloid diff MLP active | Myeloid diff inactive | GFP autofluor inactive
CCN(CC)C(=O)COc1ccc(N(C)S(=O)(=O)c2ccc(NC(C)=O)cc2)cc1	none
c1ccc(-c2sc3ccccc3c2-c2ccc(OCCN3CCCC3)cc2)cc1	none (no result: CTSL1 counter, PP5 primary, PP1 inh, HCV core dimer) | Myeloid diff inactive | GFP autofluor inactive
CC(=O)Nc1cc2c3c(c1)CCN3C(=O)CC2	none
CN1C(=O)/C(=C/c2ccc(O)c([N+](=O)[O-])c2)NC1=S	none
CC1CCN(S(=O)(=O)c2ccc(Cl)cc2)CC1	none
O=C(/C=C/c1ccccc1O)c1ccccc1	none (no result: CTSL1 counter, PP5 primary, PP1 inh, HCV core dimer)
COc1ccc([C@H]2C[C@@H](O)[C@H](n3cc(-c4ccc(F)cc4)nn3)CN2CC2CCCCC2)cc1	none (no result: CTSL1 counter, PP5 primary, PP1 inh, HCV core dimer) | Myeloid diff inactive | GFP autofluor inactive
COC(=O)c1ccc(NC(=O)Nc2ccccc2C)cc1	none | Myeloid diff inactive | GFP autofluor inactive
COc1cccc(-c2sc3ccccc3c2-c2ccc(OCCN3CCCCC3)cc2)c1	none (no result: CTSL1 counter, PP5 primary, PP1 inh, HCV core dimer) | Myeloid diff inactive | GFP autofluor inactive
COCc1cc(C)nc2sc(C(=O)N3CCCCC3)c(N)c12	none | Myeloid diff inactive | GFP autofluor inactive
COCc1cc(=O)[nH]c(Nc2nc3ccc(C)cc3o2)n1	none | Myeloid diff inactive | GFP autofluor inactive
Cc1cc2c3c(c1C)C1(C(=O)N3C(C)(C)CC2C)C(C#N)=C(N)Oc2n[nH]c(C)c21 (stereo not drawn)	Myeloid diff MLP active | Myeloid diff inactive | GFP autofluor inactive
Cc1ccc(CNC(=O)c2ccc(N3CCC4(CC3)CC(c3ccccc3)=NO4)c(NC(=O)c3ccccc3)c2)cc1	none
O=C(CCNC(=O)c1ccc(Br)cc1)Nc1ccccc1N1CCOCC1	none | Myeloid diff inactive | GFP autofluor inactive
CCN(CC)S(=O)(=O)c1cc(OCC(N)=O)c(C)cc1Cl	none | Myeloid diff inactive | GFP autofluor inactive
Cc1cccc(CNc2ncc(-c3cccc([N+](=O)[O-])c3)n2C)c1	none | Myeloid diff inactive | GFP autofluor inactive
Nc1ccc2c(c1)C(=O)c1ccccc1-2	none
O=[N+]([O-])c1ccc(-c2ccc(/C=N/Nc3nc(N4CCCC4)nc(N4CCCC4)n3)o2)cc1	Myeloid diff MLP active | Myeloid diff inactive | GFP autofluor 6.0
CCOC(=O)c1[nH]c2ccc(Br)cc2c1NC(=O)CCN1CCCC(C)(C)C1	Myeloid diff MLP active | Myeloid diff inactive | GFP autofluor inactive
O=CNc1ccc2c3c(cccc13)-c1ccccc1-2	Myeloid diff MLP active (no result: CTSL1 counter, PP5 primary, PP1 inh, HCV core dimer) | Myeloid diff inactive | GFP autofluor inactive
O=C(c1cccs1)N1C[C@@H](n2cc(-c3ccc(F)cc3)nn2)[C@H](O)C[C@@H]1c1ccc(Cl)cc1	none (no result: CTSL1 counter, PP5 primary, PP1 inh, HCV core dimer) | Myeloid diff inactive | GFP autofluor inactive
CCn1cnc2cc(NCc3ccc(OC)cc3)ccc21	none
O=C(Nc1ccc(N2CCOCC2)cc1)c1cccc2c(Br)cccc12	none
O=C(NC1CCCCC1)c1cccc2c1C(=O)c1ccc(N3CCC(Cc4ccccc4)CC3)cc1S2(=O)=O	Myeloid diff MLP active (no result: CTSL1 counter, PP5 primary, PP1 inh, HCV core dimer) | Myeloid diff inactive | GFP autofluor inactive
CCc1nc2ccc(C(=O)NCCc3ccc(OC)cc3)cc2nc1CC	none | Myeloid diff inactive | GFP autofluor inactive
Nc1nc(-c2ccc(F)cc2)cc(C(F)(F)F)n1	none | Myeloid diff inactive | GFP autofluor inactive
Cc1ccccc1Nc1nc(N)nc(CSc2n[nH]c(N)n2)n1	Myeloid diff MLP active | Myeloid diff inactive | GFP autofluor inactive
CSc1ncnc2c1ncn2CCCNCCc1ccccn1	none (no result: CTSL1 counter, PP5 primary, PP1 inh, HCV core dimer)
Cc1cc(C)c(S(=O)(=O)N2CCN(C(=O)N3CCOCC3)CC2)c(C)c1	none
N#CCC(CNc1ncc(C(F)(F)F)cc1Cl)OC(=O)c1ccc(Cl)cc1 (stereo not drawn)	none
CC(C)CC(=NNC(=O)c1ccncc1)c1cc(Cl)ccc1O	none (no result: CTSL1 counter, PP5 primary, PP1 inh, Myeloid diff MLP, HCV core dimer)
CC(C)NC(=O)c1ccc2sc([C@H]3C[C@H](O)[C@@H](CO)O3)nc2c1	none (no result: CTSL1 counter, PP5 primary, PP1 inh, HCV core dimer)
C/C(=N\NC(=O)c1ccc2c(c1)OCO2)c1ccc(NC(=O)CCCC(=O)O)cc1	none (no result: CTSL1 counter, PP5 primary, PP1 inh, HCV core dimer) | Myeloid diff inactive | GFP autofluor inactive
CCc1nnc(NC(=O)C(NC(=O)c2ccccc2Cl)C(C)C)s1 (stereo not drawn)	none
CC(C)CNC(=O)C1Nc2ccccc2C2C=CCC12 (stereo not drawn)	none
Cc1ccc(NC(=O)c2ccc(=O)[nH]c2)cc1S(=O)(=O)N1CCCCC1	none | Myeloid diff inactive | GFP autofluor inactive
O=C(Cc1cccs1)Nc1cccc(-c2nnc(-c3ccco3)o2)c1	none
CC1(C(=O)NS(=O)(=O)c2ccccc2)CCN1C(=O)COc1ccc(Cl)cc1 (stereo not drawn)	none (no result: CTSL1 counter, PP5 primary, PP1 inh, HCV core dimer)
CC(C(=O)N1CCc2ccccc21)N1CCN(c2cccc(C(F)(F)F)c2)CC1 (stereo not drawn)	Myeloid diff MLP active | Myeloid diff inactive | GFP autofluor inactive
Cc1cc(Br)c(S(=O)(=O)n2nnc3ccccc32)cc1C	none | Myeloid diff inactive | GFP autofluor inactive
O=Nc1ccc(O)c2ncccc12	Myeloid diff MLP inconclusive
O=C(NNc1nc2c(F)cccc2s1)c1cc(=O)c2ccccc2o1	none
COc1ccc(N(Cc2cc3cccc(C)c3[nH]c2=O)S(=O)(=O)c2ccc(Cl)cc2)cc1	Myeloid diff MLP inconclusive
CC(=O)Oc1ccccc1-c1nc(/C=C/c2ccccc2)no1	none (no result: CTSL1 counter, PP5 primary, PP1 inh, HCV core dimer)
Nc1ccc2c3c(cccc13)C(=O)N(c1ccccc1)C2=O	Myeloid diff MLP active (no result: CTSL1 counter, PP5 primary, PP1 inh, HCV core dimer) | Myeloid diff inactive | GFP autofluor inactive
Cc1nn(C)cc1-c1cc(C(=O)O)c2ccccc2n1	none
CCCCCC(=O)N1C[C@@H](O)[C@H](n2cc(-c3ccc(F)cc3)nn2)C[C@@H]1c1ccc(OC)cc1	none (no result: CTSL1 counter, PP5 primary, PP1 inh, HCV core dimer) | Myeloid diff inactive | GFP autofluor inactive
COc1ccc2nc3n(c(=O)c2c1)-c1ncccc1C(=O)NC3C (stereo not drawn)	none (no result: CTSL1 counter, PP5 primary, PP1 inh, HCV core dimer)
